In ChEMBL document CHEMBL3232847, “Discovery of 6-phenylpyrimido[4,5-b][1,4]oxazines as potent and selective acyl CoA:diacylglycerol acyltransferase 1 (DGAT1) inhibitors with in vivo efficacy in rodents” (J Med Chem, 2014):
Each block holds one compound with its values, some of them ahead of it. Calls of active or inactive are those of the source. The calls are words filed in the database; no cut-off is given here.

Key:
Rattus norvegicus [1] = test: Reduction in plasma triglyceride level in po dosed Sprague-Dawley rat compound treated 30 mins prior to olive oil administration measured 3 hrs post olive oil administration relative to vehicle-treated control; type: functional, organism-based
Procedure, shortened: (§1)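 Animals received vehicle or compound by oral gavage, then olive oil (5 mL/kg) by oral gavage 30 min later. Plasma triglycerides were measured before dosing and 3 h after the oil. The read-out was the change in TG from pre-dose, compared with vehicle-treated animals.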

Rattus norvegicus [2] = test: Reduction in plasma triglyceride level in Sprague-Dawley rat at 1 mg/kg, po treated 30 mins prior to olive oil administration measured 3 hrs post olive oil administration relative to vehicle-treated control; type: functional; set-up: scale not given: the % may be the effect or the level left; procedure, shortened: as §1
[3] = Volume of distribution at steady state in beagle dog at 0.5 mg/kg, iv; type: ADME, organism-based, Canis lupus familiaris; set-up: dose 0.5 mg/kg, route intravenous; conditions: in vivo, read-out: Vdss
[4] = Clearance in rhesus monkey at 0.2 mg/kg, iv; type: ADME, organism-based, Macaca mulatta; set-up: dose 0.2 mg/kg, route intravenous; conditions: in vivo
[5] = Drug metabolism in Sprague-Dawley rat liver S9 fraction assessed as 2-hydroxy compound formation by MS/MS analysis; type: ADME, subcellular
[6] = Half life in Sprague-Dawley rat at 1 mg/kg, iv; type: ADME, organism-based; set-up: dose 1 mg/kg, route intravenous; conditions: in vivo
[7] = AUC in beagle dog at 5 mg/kg, po; type: ADME, organism-based, Canis lupus familiaris; set-up: dose 5 mg/kg, route oral; conditions: plasma
[8] = Half life in beagle dog at 0.5 mg/kg, iv; type: ADME, organism-based, Canis lupus familiaris; set-up: dose 0.5 mg/kg, route intravenous; conditions: in vivo
Rattus norvegicus [9] = test: Toxicity in Sprague-Dawley rat assessed as sebaceous gland atrophy at 100 mg/kg, po by 14-day multiple-dose toxicity study; type: organism-based; set-up: dose 100 mg/kg, route oral; conditions: in vivo
Procedure, shortened: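 Sprague−Dawley rats were dosed po once daily for 14 days. Clinical and histopathological findings were assessed, and plasma AUC was recorded for each dose.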

[10] = AUC in Sprague-Dawley rat at 30 mg/kg, po; type: ADME, organism-based; set-up: dose 30 mg/kg, route oral; conditions: plasma
[11] = molecular target: T1, Diacylglycerol O-acyltransferase 2 (Homo sapiens) (UniProt Q96PD7); test: Inhibition of human liver flag-tagged DGAT2 expressed in baculovirus infected insect cells up to 10 uM after 2 hrs by SPA
T1 sequence (whole entry): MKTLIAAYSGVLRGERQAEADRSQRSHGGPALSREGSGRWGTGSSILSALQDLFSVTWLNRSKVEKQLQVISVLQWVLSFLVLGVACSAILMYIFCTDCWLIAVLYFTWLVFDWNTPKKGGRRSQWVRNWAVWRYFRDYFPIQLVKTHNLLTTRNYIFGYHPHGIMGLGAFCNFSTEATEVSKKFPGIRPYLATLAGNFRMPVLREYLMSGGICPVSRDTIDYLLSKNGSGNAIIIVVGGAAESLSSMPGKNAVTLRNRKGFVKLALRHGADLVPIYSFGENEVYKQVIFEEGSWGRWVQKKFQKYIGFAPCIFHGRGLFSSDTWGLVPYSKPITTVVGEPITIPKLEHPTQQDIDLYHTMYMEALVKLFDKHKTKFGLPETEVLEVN

[12] = Half life in rhesus monkey at 0.2 mg/kg, iv; type: ADME, organism-based, Macaca mulatta; set-up: dose 0.2 mg/kg, route intravenous; conditions: in vivo
[13] = Drug metabolism in cynomolgus monkey liver S9 fraction assessed as 2-hydroxy compound formation by MS/MS analysis; type: ADME, subcellular, Macaca fascicularis
Mus musculus [14] = species on record: Mus musculus; test: Inhibition of mouse liver microsomal GPAT up to 10 uM by TLC technique in presence of glycerol-3-phosphate and [14C] palmitoyl CoA
Mus musculus [15] = test: Reduction in plasma triglyceride level in C57BL/6J mouse at 0.3 mg/kg, po treated 30 mins prior to olive oil administration measured 3 hrs post olive oil administration relative to vehicle-treated control; type: functional; set-up: scale not given: the % may be the effect or the level left; procedure, shortened: as §1
Rattus norvegicus [16] = test: Reduction in plasma triglyceride level in Sprague-Dawley rat at 0.3 mg/kg, po treated 30 mins prior to olive oil administration measured 3 hrs post olive oil administration relative to vehicle-treated control; type: functional; set-up: scale not given: the % may be the effect or the level left; procedure, shortened: as §1
[17] = Oral Bioavailability in CD1 mouse at 2 mg/kg; type: ADME, organism-based; conditions: in vivo
[18] = Clearance in beagle dog at 0.5 mg/kg, iv; type: ADME, organism-based, Canis lupus familiaris; set-up: dose 0.5 mg/kg, route intravenous; conditions: in vivo
[19] = AUC in Sprague-Dawley rat at 2 mg/kg, po; type: ADME, organism-based; set-up: dose 2 mg/kg, route oral; conditions: plasma
[20] = AUC in Sprague-Dawley rat at 10 mg/kg, po qd; type: ADME, organism-based; set-up: dose 10 mg/kg, route oral; conditions: plasma
Procedure, shortened: (§2)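 Sprague-Dawley rats dosed orally once daily for 14 days in a multiple-dose toxicity study at 10, 30 or 100 mg/kg. Plasma exposure was reported as AUC, and clinical and histopathological findings were recorded.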

[21] = Clearance in cynomolgus monkey at 0.5 mg/kg, iv; type: ADME, organism-based, Macaca fascicularis; set-up: dose 0.5 mg/kg, route intravenous; conditions: in vivo
Mus musculus [22] = test: Reduction in plasma triglyceride level in po dosed C57BL/6J mouse compound treated 30 mins prior to olive oil administration measured 3 hrs post olive oil administration relative to vehicle-treated control; type: functional, organism-based; procedure, shortened: as §1
[23] = Volume of distribution at steady state in beagle dog at 0.2 mg/kg, iv; type: ADME, organism-based, Canis lupus familiaris; set-up: dose 0.2 mg/kg, route intravenous; conditions: in vivo, read-out: Vdss
[24] = AUC in Sprague-Dawley rat at 100 mg/kg, po qd; type: ADME, organism-based; set-up: dose 100 mg/kg, route oral; conditions: plasma; procedure, shortened: as §2
[25] = AUC in Sprague-Dawley rat at 5 mg/kg, po; type: ADME, organism-based; set-up: dose 5 mg/kg, route oral; conditions: plasma
[26] = Half life in Sprague-Dawley rat at 0.7 mg/kg, iv; type: ADME, organism-based; set-up: dose 0.7 mg/kg, route intravenous; conditions: in vivo
[27] = AUC in Sprague-Dawley rat at 30 mg/kg, po qd; type: ADME, organism-based; set-up: dose 30 mg/kg, route oral; conditions: plasma; procedure, shortened: as §2
[28] = Volume of distribution at steady state in cynomolgus monkey at 0.5 mg/kg, iv; type: ADME, organism-based, Macaca fascicularis; set-up: dose 0.5 mg/kg, route intravenous; conditions: in vivo, read-out: Vdss
[29] = Oral bioavailability in Sprague-Dawley rat at 5 mg/kg; type: ADME, organism-based; conditions: in vivo
[30] = molecular target: T2, Sterol O-acyltransferase 1 (Homo sapiens, UniProt P35610); test: Inhibition of human full-length flag-tagged ACAT1 expressed in baculovirus infected insect cells using [14C]palmitoyl CoA as substrate after 10 mins by scintillation counting
T2 sequence (P35610 whole entry): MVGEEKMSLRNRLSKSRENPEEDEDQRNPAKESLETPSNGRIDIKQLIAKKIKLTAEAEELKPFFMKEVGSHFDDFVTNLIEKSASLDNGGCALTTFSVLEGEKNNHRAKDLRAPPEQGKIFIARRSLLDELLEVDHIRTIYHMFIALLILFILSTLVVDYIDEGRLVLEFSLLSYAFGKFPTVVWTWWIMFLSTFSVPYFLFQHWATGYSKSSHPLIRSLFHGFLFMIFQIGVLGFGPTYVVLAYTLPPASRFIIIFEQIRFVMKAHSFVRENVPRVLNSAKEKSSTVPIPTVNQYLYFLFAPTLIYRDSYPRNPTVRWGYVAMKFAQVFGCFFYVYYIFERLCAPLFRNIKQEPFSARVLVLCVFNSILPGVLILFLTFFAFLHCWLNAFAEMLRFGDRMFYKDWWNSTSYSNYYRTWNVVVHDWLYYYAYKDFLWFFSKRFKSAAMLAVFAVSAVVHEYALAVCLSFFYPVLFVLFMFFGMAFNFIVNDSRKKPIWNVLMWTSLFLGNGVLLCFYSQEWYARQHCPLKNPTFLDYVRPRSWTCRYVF

[31] = AUC in CD1 mouse at 0.3 mg/kg, po; type: ADME, organism-based; set-up: dose 0.3 mg/kg, route oral; conditions: plasma
[32] = Clearance in beagle dog at 0.2 mg/kg, iv; type: ADME, organism-based, Canis lupus familiaris; set-up: dose 0.2 mg/kg, route intravenous; conditions: in vivo
Cynomolgus monkey = test: Toxicity in cynomolgus monkey assessed as elevation of prolongation of QTc interval at 10 to 30 mg/kg/day, po qd by 21-day multiple-dose toxicity study relative to control; type: organism-based, Macaca fascicularis; set-up: route oral; conditions: in vivo
Procedure, shortened: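 Cynomolgus monkeys were dosed po once daily at 10 and 30 mg/kg for 21 days. ALT and AST levels, QTc intervals, and clinical and histopathological findings were assessed, and plasma AUC was recorded for each dose.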

- Vd [3]: 1.9 L/kg
- clearance [4]: 3.67 mL/min/kg
- Drug metabolism [5]: metabolite_detected
- half-life [6]: 102 min
- AUC [7]: 4720 ng·h/mL
- half-life [8]: 144 min
- AUC [10]: 913 µM·h
- inhibition [11]: inactive
- half-life [12]: 108 min
- Drug metabolism [13]: metabolite_detected
- inhibition (Mus musculus [14]): inactive
- bioavailability [17]: 40%
- clearance [18]: 11 mL/min/kg
- AUC [19]: 1010 ng·h/mL
Structure (SMILES): CC1(C)Oc2ncnc(N)c2N=C1c1ccc([C@H]2CC[C@H](CC(=O)O)CC2)cc1
- Activity (Rattus norvegicus [1]): Dose-dependent effect
- Activity (Rattus norvegicus [2]): 110%
- Activity (Rattus norvegicus [9]): Toxic
- Activity (Mus musculus [15]): 93%
- Activity (Rattus norvegicus [16]): 88%

- AUC [20]: 11 µM·h
- clearance [21]: 0.333 mL/min/kg
- Vd [23]: 0.21 L/kg
- AUC [24]: 677 µM·h
- AUC [25]: 22900 ng·h/mL
- half-life [26]: 222 min
- AUC [27]: 78 µM·h
- Vd [28]: 0.44 L/kg
- bioavailability [29]: 98%
- IC50 [30]: > 10 µM
- AUC [31]: 341 ng·h/mL
- clearance [32]: 2.33 mL/min/kg
Structure (SMILES): CC1(C)Oc2nc(C(F)(F)F)nc(N)c2N=C1c1ccc2c(c1)CC[C@]21CC[C@@H](CC(=O)O)CC1
- Activity (Mus musculus [22]): Dose-dependent effect
- Activity (Cynomolgus monkey): Non-toxic
